Data reported in ChEMBL document CHEMBL3272018, “Synthesis of aziridinylallylaminophosphine oxides and sulfides as potential adjuvant cancer chemotherapeutic agents” (J Med Chem, 1976).
Calls of active or inactive are those of the source. No cut-off for these calls is given here.

Experiments:
W256 [1] = assay: Antitumor activity against rat Walker 256 cells intramuscularly allografted in rat assessed as survival rate at 3.12 mg/kg, qd administered for 5 days; format: functional, organism-based; parameters: dose 3.12 mg/kg
In short: (§1)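 Rats bearing Walker 256 carcinoma as a solid tumor; lines 1-8 use a cytoxan-resistant Walker 256 subline. Dosed once daily for 5 days. Treated (T) and untreated control (C) groups are compared, and the response is given as T/C percentage, reflecting increase in survival time. Host weight change is the average weight change of the test group minus that of the controls, in grams.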

Rattus norvegicus [2] = assay: Toxicity in rat allografted with rat Walker 256 cells intramuscularly assessed as change in body weight at 1.56 mg/kg, qd administered for 5 days; format: organism-based; parameters: dose 1.56 mg/kg, route intramuscular; details: in vivo, im, 120 h
In short: (§2)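 Walker 256 carcinoma solid-tumour system in rats (parent line, or the line resistant to cytoxan). Dosing was one injection per day for 5 days. Toxicity was taken as the average net body-weight change of the treated group minus the average net weight change of the untreated tumour-bearing controls, in grams.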

W256 [3] = assay: Antitumor activity against rat Walker 256 cells intramuscularly allografted in rat assessed as tumor growth inhibition at 1.56 mg/kg, qd administered for 5 days relative to control; format: functional; details: W256, im, 120 h, route intramuscular, read-out: TGI
In short: (§3)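 Dosed once daily for 5 days. Response is tumor progression in treated (T) versus untreated control (C) animals, expressed as T/C percentage. Host weight change is reported as the average net weight change of the test group minus that of the controls, in grams.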

W256 [4] = assay: Antitumor activity against rat Walker 256 cells intramuscularly allografted in rat assessed as tumor growth inhibition at 3.12 mg/kg, qd administered for 5 days relative to control; format: functional; details: W256, im, 120 h, route intramuscular, read-out: TGI
In short: (§4)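 Walker 256 carcinoma grown as a solid tumour in rats, with one injection daily for 5 days. Response is given as T/C %, the treated-group measure over the untreated-control tumour measure; a smaller value means more activity. Host toxicity is the mean net weight change of treated minus control animals, in grams.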

L1210 [5] = assay: In vivo antitumor activity against mouse L1210 cells in prognostic scoring system assessed as survival rate at 3 mg/kg, qd administered for 9 days; format: functional, organism-based; parameters: dose 3 mg/kg
In short: (§5)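 L1210 leukaemia in mice, run as an ascites tumour system. Injections were once daily for 9 or 15 days, or as a single dose. Response is the increase in survival time, given as T/C %, treated over untreated controls; a larger value means more activity. Weight change is the treated-group mean minus the control-group mean, in grams.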

W256 [6] = assay: Antitumor activity against rat Walker 256 cells intramuscularly allografted in rat assessed as survival rate at 0.78 mg/kg, qd administered for 5 days; format: functional, organism-based; parameters: dose 0.78 mg/kg; in short: as §1
W256 [7] = assay: Antitumor activity against rat Walker 256 cells intramuscularly allografted in rat assessed as tumor growth inhibition; format: functional; details: W256, im; in short: as §3
L1210 [8] = assay: In vivo antitumor activity against mouse L1210 cells in prognostic scoring system assessed as survival rate at 1 mg/kg, qd administered for 9 days; format: functional, organism-based; parameters: dose 1 mg/kg; in short: as §5
W256 [9] = assay: Antitumor activity against rat Walker 256 cells intramuscularly allografted in rat assessed as survival rate at 1.56 mg/kg, qd administered for 5 days; format: functional, organism-based; parameters: dose 1.56 mg/kg; in short: as §1
L1210 [10] = assay: In vivo antitumor activity against mouse L1210 cells in prognostic scoring system assessed as survival rate at 1.8 mg/kg, qd administered for 9 days; format: functional, organism-based; parameters: dose 1.8 mg/kg; in short: as §5
L1210 [11] = assay: In vivo antitumor activity against mouse L1210 cells in prognostic scoring system assessed as tumor growth inhibition at 3 mg/kg, qd administered for 9 days relative to control; format: functional; details: L1210, 216 h, read-out: TGI
W256 [12] = assay: Antitumor activity against rat Walker 256 cells intramuscularly allografted in rat assessed as tumor growth inhibition at 0.78 mg/kg, qd administered for 5 days relative to control; format: functional; details: W256, im, 120 h, route intramuscular, read-out: TGI; in short: as §3
Rattus norvegicus [13] = assay: Toxicity in rat allografted with rat Walker 256 cells intramuscularly assessed as change in body weight at 0.78 mg/kg, qd administered for 5 days; format: organism-based; parameters: dose 0.78 mg/kg, route intramuscular; details: in vivo, im, 120 h; in short: as §2
W256 [14] = assay: Antitumor activity against rat Walker 256 cells intramuscularly allografted in rat assessed as survival rate at 6.25 mg/kg, qd administered for 5 days; format: functional, organism-based; parameters: dose 6.25 mg/kg; in short: as §1
W256 [15] = assay: Antitumor activity against rat Walker 256 cells intramuscularly allografted in rat assessed as tumor growth inhibition at 6.25 mg/kg, qd administered for 5 days relative to control; format: functional; details: W256, im, 120 h, route intramuscular, read-out: TGI; in short: as §4
[16] = Toxicity in rat allografted with rat Walker 256 cells intramuscularly; format: organism-based
Rattus norvegicus [17] = assay: Toxicity in rat allografted with rat Walker 256 cells intramuscularly assessed as change in body weight at 6.25 mg/kg, qd administered for 5 days; format: organism-based; parameters: dose 6.25 mg/kg, route intramuscular; details: in vivo, im, 120 h; in short: as §2
[18] = Therapeutic index, ratio of LD50 for rat allografted with rat Walker 256 cells to ED10 for antitumor activity against rat Walker 256 cells intramuscularly allografted in rat; format: cell-based; details: read-out: TI
In short: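 Therapeutic index is LD50/ED10 in the Walker 256 solid tumour system. ED10 is the dose giving a 10% tumour weight reduction, with values extrapolated from dose-response data.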

Musca domestica [19] = assay: Toxicity in male house fly assessed as lowest dose required to cause complete sterility administered in sugar; format: organism-based; details: in vivo, po
L1210 [20] = assay: In vivo antitumor activity against mouse L1210 cells in prognostic scoring system assessed as survival rate at 5 mg/kg, qd administered for 9 days; format: functional, organism-based; parameters: dose 5 mg/kg; in short: as §5
Rattus norvegicus [21] = assay: Toxicity in rat allografted with rat Walker 256 cells intramuscularly assessed as change in body weight at 3.12 mg/kg, qd administered for 5 days; format: organism-based; parameters: dose 3.12 mg/kg, route intramuscular; details: in vivo, im, 120 h; in short: as §2
Musca domestica [22] = assay: Toxicity in male house fly assessed as lowest dose required to cause complete sterility administered in food; format: organism-based; details: in vivo, po
Rattus norvegicus [23] = assay: Toxicity in rat allografted with rat Walker 256 cells intramuscularly assessed as change in body weight at 3 mg/kg, qd administered for 5 days; format: organism-based; parameters: dose 3 mg/kg, route intramuscular; details: in vivo, im, 120 h; in short: as §2
W256 [24] = assay: Antitumor activity against rat Walker 256 cells intramuscularly allografted in rat assessed as tumor growth inhibition at 3 mg/kg, qd administered for 5 days relative to control; format: functional; details: W256, im, 120 h, route intramuscular, read-out: TGI; in short: as §4
W256 [25] = assay: Antitumor activity against rat Walker 256 cells intramuscularly allografted in rat assessed as survival rate at 3 mg/kg, qd administered for 5 days; format: functional, organism-based; parameters: dose 3 mg/kg; in short: as §1
W256 [26] = assay: Antitumor activity against rat Walker 256 cells intramuscularly allografted in rat assessed as survival rate at 0.3 mg/kg, qd administered for 5 days; format: functional, organism-based; parameters: dose 0.3 mg/kg; in short: as §1
W256 [27] = assay: Antitumor activity against rat Walker 256 cells intramuscularly allografted in rat assessed as tumor growth at 0.3 mg/kg, qd administered for 5 days (reference value: 9.2 g); format: functional; details: route intramuscular; in short: as §3
Rattus norvegicus [28] = assay: Toxicity in rat allografted with rat Walker 256 cells intramuscularly assessed as change in body weight at 0.3 mg/kg, qd administered for 5 days; format: organism-based; parameters: dose 0.3 mg/kg, route intramuscular; details: in vivo, im, 120 h; in short: as §2

C=CCN(CC=C)P(=O)(N1CC1C)N1CC1C (stereo unspecified)
Activity (W256 [1]): Active | Activity (Rattus norvegicus [2]): -22 g | inhibition in vivo at 1.56 mg/kg (W256 [3]): 5% | inhibition in vivo at 3.12 mg/kg (W256 [4]): 0% | Activity (L1210 [5]): Active | Activity (W256 [6]): Active | ED10 (W256 [7]): 3.5 mg/kg | Activity (L1210 [8]): Active | Activity (W256 [9]): Active | Activity (L1210 [10]): Active | inhibition in vivo at 3 mg/kg (L1210 [11]): 172% | inhibition in vivo at 0.78 mg/kg (W256 [12]): 24% | Activity (Rattus norvegicus [13]): -8 g | Activity (W256 [14]): Active | inhibition in vivo at 6.25 mg/kg (W256 [15]): 3% | LD50 [16]: 22 mg/kg | Activity (Rattus norvegicus [17]): -28 g | selectivity ratio [18]: 9 | Activity (Musca domestica [19]): 0.5% | Activity (L1210 [20]): Active | Activity (Rattus norvegicus [21]): -15 g | Activity (Musca domestica [22]): 0.25%

C=CCN(CC=C)P(=S)(N1CC1C)N1CC1C (stereo unspecified)
Activity (Rattus norvegicus [23]): -7 g | ED10 (W256 [7]): 0.7 mg/kg | LD50 [16]: 7 mg/kg | selectivity ratio [18]: 10 | inhibition in vivo at 3 mg/kg (W256 [24]): 14% | Activity (Musca domestica [19]): 1% | Activity (W256 [25]): Active | Activity (Musca domestica [22]): 1%

C=CCN(CC=C)P(=S)(N1CC1)N1CC1
Activity (W256 [26]): Active | Activity (W256 [27]): 9.5 g | LD50 [16]: 2 mg/kg | Activity (Musca domestica [19]): 0.05% | Activity (Musca domestica [22]): 0.05% | Activity (Rattus norvegicus [28]): 0 g
